In ChEMBL document CHEMBL2346554, “Extreme multidrug resistant HIV-1 protease with 20 mutations is resistant to novel protease inhibitors with P1'-pyrrolidinone or P2-tris-tetrahydrofuran” (J Med Chem, 2013):
The source made the active and inactive calls. The rule behind the calls is not given here.

Experiments:
[1] = test system: Human immunodeficiency virus type 1 protease (Human immunodeficiency virus 1), Q72874 [Q7K,L10F,I13V,I15V,D30V,V32I,L33F,E35D,M36I,S37N,I47V,I54L,Q58E,I62V,L63P,A71V,I84V,N88D,L89T,L90M]; assay: Ratio of amprenavir dissociation constant K to compound dissociation constant K for HIV1 protease Q7K, L10F, I13V, I15V, D30V, V32I, L33F, E35D, M36I, S37N, I47V, I54L, Q58E, I62V, L63P, A71V, I84V, N88D, L89T, L90M mutant
[2] = test system: Human immunodeficiency virus type 1 protease (Human immunodeficiency virus 1), Q72874 [Q7K,L10F,I13V,I15V,D30V,V32I,L33F,E35D,M36I,S37N,I47V,I54L,Q58E,I62V,L63P,A71V,I84V,N88D,L89T,L90M]; assay: Inhibition of transferrin receptor-fused HIV1 protease Q7K, L10F, I13V, I15V, D30V, V32I, L33F, E35D, M36I, S37N, I47V, I54L, Q58E, I62V, L63P, A71V, I84V, N88D, L89T, L90M mutant autoprocessing expressed in Escherichia coli up to 100 uM by SDS-PAGE analysis
Summary of the method: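 TFR-fused PR20 precursor was expressed in E. coli cultures grown with increasing inhibitor in the medium, up to 100 μM. The protein was partially purified, and autoprocessing was assessed by SDS-PAGE against wild-type TFR-PR with inhibitor.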

[3] = biological target: Protease (Human immunodeficiency virus 1) (UniProt Q9YQ12); assay: Inhibition of HIV1 protease dimerization transfected in COS7 cells relative to darunavir; format: cell-based; settings: COS-7
[4] = test system: Human immunodeficiency virus type 1 protease (Human immunodeficiency virus 1), Q72874 [Q7K,L10F,I13V,I15V,D30V,V32I,L33F,E35D,M36I,S37N,I47V,I54L,Q58E,I62V,L63P,A71V,I84V,N88D,L89T,L90M]; assay: Binding affinity to HIV1 protease Q7K, L10F, I13V, I15V, D30V, V32I, L33F, E35D, M36I, S37N, I47V, I54L, Q58E, I62V, L63P, A71V, I84V, N88D, L89T, L90M mutant expressed in Escherichia coli BL21 (DE3) assessed as association constant by isothermal titration calorimetric analysis
Summary of the method: (§1)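 PR20 (1.8−2.15 mg/mL in 12 mM HCl) was folded by adding 5 mM sodium acetate pH 6, then 100 mM sodium acetate pH 5, and centrifuged. It was titrated in the ITC cell with inhibitor at ~10-fold the PR20 concentration, in matching buffer. Inhibitor concentration was estimated from the fitted N at known PR20, assuming 1:1 binding. KL = 1/KA.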

[5] = test system: Human immunodeficiency virus type 1 protease (Human immunodeficiency virus 1), Q72874 [Q7K,L10F,I13V,I15V,D30V,V32I,L33F,E35D,M36I,S37N,I47V,I54L,Q58E,I62V,L63P,A71V,I84V,N88D,L89T,L90M]; assay: Binding affinity to HIV1 protease Q7K, L10F, I13V, I15V, D30V, V32I, L33F, E35D, M36I, S37N, I47V, I54L, Q58E, I62V, L63P, A71V, I84V, N88D, L89T, L90M mutant expressed in Escherichia coli BL21 (DE3) assessed as dissociation constant by isothermal titration calorimetric analysis; summary of the method: as §1
[6] = test system: Human immunodeficiency virus type 1 protease (Human immunodeficiency virus 1), Q72874 [Q7K,L10F,I13V,I15V,D30V,V32I,L33F,E35D,M36I,S37N,I47V,I54L,Q58E,I62V,L63P,A71V,I84V,N88D,L89T,L90M]; assay: Inhibition of transferrin receptor-fused HIV1 protease Q7K, L10F, I13V, I15V, D30V, V32I, L33F, E35D, M36I, S37N, I47V, I54L, Q58E, I62V, L63P, A71V, I84V, N88D, L89T, L90M mutant autoprocessing expressed in Escherichia coli at 100 to 150 uM by SDS-PAGE analysis
[7] = biological target: Protease (Human immunodeficiency virus 1) (UniProt Q9YQ12); settings: 0.5 to 8 uM

SMILES	Ratio [1]	inhibition [2]	fold change (FC) [3]	K [4]	K [5]	inhibition [6]	inhibition [7]
COc1ccc(S(=O)(=O)N(CC(C)C)C[C@@H](O)[C@H](Cc2ccccc2)NC(=O)O[C@H]2CO[C@H]3O[C@@H]4OCC[C@@H]4[C@H]32)cc1	4.5	inactive	10	25.3 ×10⁶ /M	39.5 nM		
CC(C)CN(C[C@@H](O)[C@H](Cc1ccccc1)NC(=O)O[C@H]1CCOC1)S(=O)(=O)c1ccc(N)cc1				5.61 ×10⁶ /M	178 nM	inactive	
CC(C)CN(C[C@@H](O)[C@H](Cc1ccccc1)NC(=O)O[C@H]1CO[C@H]2OCC[C@H]21)S(=O)(=O)c1ccc(N)cc1				24.5 ×10⁶ /M	41 nM	inactive	Active
COc1ccc(S(=O)(=O)N(C[C@H]2CCC(=O)N2)C[C@@H](O)[C@H](Cc2ccccc2)NC(=O)O[C@@H]2C[C@@H]3CCO[C@@H]3C2)cc1		inactive		1.04 ×10⁶ /M	960 nM		
